From ChEMBL document CHEMBL1137742, “Facile synthesis of bis(4,5-dihydro-1H-pyrazole-1-carboxamides) and their thio-analogues of potential PGE(2) inhibitory properties” (Eur J Med Chem, 2009)

Legend:
[1] = tested on: Rattus norvegicus; assay: Antiinflammatory activity in Wister albino rat assessed as inhibition of carrageenan-induced paw edema volume at 50 mg/kg, ip administered 1 hr before carrageenan challenge measured after 4 hrs; format: functional; conditions: route intraperitoneal
Summary of the method: (§1)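 Wistar albino rats of either sex (pregnant females excluded), 160–190 g, 6 per group. Dosed i.p. in DMSO 1 h before 0.1 ml of 1% carrageenan in saline was injected subcutaneously into the right hind paw; DMSO-only controls. Paw volume was read by plethysmometer at 4 h against the initial volume to give oedema volume and % inhibition of oedema.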

[2] = tested on: Rattus norvegicus; assay: Antiinflammatory activity in Wister albino rat assessed as inhibition of carrageenan-induced paw edema volume at 50 mg/kg, ip administered 1 hr before carrageenan challenge measured after 4 hrs relative to indomethacin; format: functional; parameters: scale not given: the % may be the effect or the level left; conditions: route intraperitoneal; summary of the method: as §1
[3] = tested on: Rattus norvegicus; assay: Antiinflammatory activity in Wister albino rat assessed as inhibition of carrageenan-induced paw edema volume at 10 mg/kg, ip administered 1 hr before carrageenan challenge measured after 4 hrs; format: functional; conditions: route intraperitoneal; summary of the method: as §1
[4] = tested on: Rattus norvegicus; assay: Gastrointestinal toxicity in fasted albino rat assessed ulcer index at 10 mg/kg, po administered for 3 days measured after 1 hr of last dose; format: organism-based; parameters: dose 10 mg/kg, route oral; conditions: in vivo
Summary of the method: (§2)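 Albino rats of either sex (pregnant excluded), 130–150 g, 6 per group, fasted 18 h. Dosed orally for 3 consecutive days in saline with a few drops of Tween 80. Killed 1 h after the last dose; stomach opened along the greater curvature, rinsed, and mucosa examined at 10× for lesions. Ulcer index computed from % incidence/10, mean ulcer number and severity.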

[5] = tested on: Rattus norvegicus; assay: Antiinflammatory activity against carrageenan-induced inflammation in albino rat 6-day-old air pouch model assessed as inhibition of PGE2 level at 10 mg/kg, po administered prior to carrageenan challenge measured after 6 hrs; format: functional
Summary of the method: (§3)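 Male albino rats, 200–250 g, 6 per group. Air pouch raised by subcutaneous dorsal air: 20 ml on day 1, 10 ml two days later, 10 ml on day 5. On day 6, oral dosing in saline with a few drops of Tween 80, then 2 ml of 1% carrageenan in saline into the pouch. Exudate was aspirated 6 h later under ether, frozen at −20 °C, and PGE2 measured by ELISA (pg/ml).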

[6] = tested on: Rattus norvegicus; assay: Antiinflammatory activity in Wister albino rat assessed as inhibition of carrageenan-induced paw edema volume at 20 mg/kg, ip administered 1 hr before carrageenan challenge measured after 4 hrs; format: functional; conditions: route intraperitoneal; summary of the method: as §1
[7] = tested on: Rattus norvegicus; assay: Antiinflammatory activity in ip dosed Wister albino rat assessed as inhibition of carrageenan-induced paw edema volume administered 1 hr before carrageenan challenge measured after 4 hrs; format: functional; summary of the method: as §1
[8] = tested on: Rattus norvegicus; assay: Gastrointestinal toxicity in fasted albino rat assessed ulcer index at 50 mg/kg, po administered for 3 days measured after 1 hr of last dose; format: organism-based; parameters: dose 50 mg/kg, route oral; conditions: in vivo; summary of the method: as §2
[9] = tested on: Rattus norvegicus; assay: Antiinflammatory activity against carrageenan-induced inflammation in albino rat 6-day-old air pouch model assessed as inhibition of PGE2 level at 50 mg/kg, po administered prior to carrageenan challenge measured after 6 hrs; format: functional; summary of the method: as §3

SMILES | inhibition in vivo at 50 mg/kg [1] [%] | Activity [2] [%] | inhibition in vivo at 10 mg/kg [3] [%] | UI [4] | Activity [5] [pg/mL] | inhibition in vivo at 20 mg/kg [6] [%] | ED50 [7] [mg/kg] | UI [8] | Activity [9] [pg/mL]
NC(=O)N1N=C(c2ccc(F)cc2)CC1c1ccccc1OCCOc1ccccc1C1CC(c2ccc(F)cc2)=NN1C(N)=O (stereo not given) | 20.8 | 30.8 | – | – | – | – | – | – | –
COc1ccc2c(c1)c(CC(=O)O)c(C)n2C(=O)c1ccc(Cl)cc1 [INDOMETHACIN] | – | – | 67.5 | 13.49 | 98.33 | – | – | – | –
Cc1ccc(C2=NN(C(N)=S)C(c3ccccc3OCCOc3ccccc3C3CC(c4ccc(C)cc4)=NN3C(N)=S)C2)cc1 (stereo not given) | 36.8 | 54.5 | – | – | – | – | – | – | –
Cc1ccc(C2=NN(C(N)=O)C(c3ccccc3OCCOc3ccccc3C3CC(c4ccc(C)cc4)=NN3C(N)=O)C2)cc1 (stereo not given) | 22.7 | 33.6 | – | – | – | – | – | – | –
NC(=S)N1N=C(c2cccs2)CC1c1ccccc1OCCOc1ccccc1C1CC(c2cccs2)=NN1C(N)=S (stereo not given) | 67.5 | 100 | 59.7 | – | – | 61.6 | 28.8 | 14.33 | 96.5
NC(=S)N1N=C(c2ccccc2)CC1c1ccccc1OCCOc1ccccc1C1CC(c2ccccc2)=NN1C(N)=S (stereo not given) | 24.5 | 36.3 | – | – | – | – | – | – | –
Cc1ccc(C2=NN(C(N)=S)C(c3ccc(OCCOc4ccc(C5CC(c6ccc(C)cc6)=NN5C(N)=S)cc4)cc3)C2)cc1 (stereo not given) | 34.7 | 51.4 | – | – | – | – | – | – | –
NC(=S)N1N=C(c2ccc(Cl)cc2)CC1c1ccccc1OCCOc1ccccc1C1CC(c2ccc(Cl)cc2)=NN1C(N)=S (stereo not given) | 55.2 | 81.8 | 50.3 | – | – | 53.7 | 34.6 | 12.16 | 110.83
NC(=O)N1N=C(c2ccccc2)CC1c1ccccc1OCCOc1ccccc1C1CC(c2ccccc2)=NN1C(N)=O (stereo not given) | 43.2 | 64 | – | – | – | – | – | – | –
NC(=O)N1N=C(c2ccc(Cl)cc2)CC1c1ccccc1OCCOc1ccccc1C1CC(c2ccc(Cl)cc2)=NN1C(N)=O (stereo not given) | 45.3 | 67.1 | – | – | – | – | – | – | –
NC(=S)N1N=C(c2ccc(F)cc2)CC1c1ccccc1OCCOc1ccccc1C1CC(c2ccc(F)cc2)=NN1C(N)=S (stereo not given) | 48 | 71.1 | 40.9 | – | – | 43.2 | 40.8 | 11.51 | 114.67
NC(=S)N1N=C(c2ccccc2)CC1c1ccc(OCCOc2ccc(C3CC(c4ccccc4)=NN3C(N)=S)cc2)cc1 (stereo not given) | 83.5 | 123.7 | 74.4 | – | – | 79.5 | 23.1 | 18.5 | 83.33
